Source: PubChem (Sanford-Burnham Center for Chemical Genomics)
SENP8 block-1 – SENP8 (human) protease inhibition. Q96LD8. recombinant SENP8, Nedd8 substrate fluorescence. 0.64% of 360,000 active. inhibition, % at 20 µM; in the data active = inhibition mostly above about 40%, no sharp cut-off; inactive = mostly below about 27%
SENP6 block – SENP6 protease inhibition; Q9GZR1; Recombinant SENP6 catalytic domain, aminoluciferin luminescence; inhibition, % at 10 µM; 1.8% of 330,000 active; AID 2599;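 active = inhibition above about 50% at the single tested dose, limit read from the data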;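 also: plate controls were DMSO wells with enzyme for no effect and DMSO wells lacking enzyme for full effect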
SENP8 block-2 – SENP8 protease inhibition. Q96LD8. purified SENP8, Z-RLRGG-aminoluciferin cleavage, luminescence. inhibition, % at 10 µM. 1.2% of 330,000 active; in the data active = inhibition above about 50%
SENP7 inh – SENP7 protease inhibition; recombinant SENP7, Z-RLRGG-aminoluciferin luminescence, 40 min; 1.5% of 330,000 active; inhibition, % at 5 µM; AID 434973; Q9BQF6;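 active = inhibition above about 50% at the single test dose, limit read from the data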;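 also: plate controls were DMSO with enzyme for no effect and no enzyme buffer wells for full effect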
Target sequence (Q9BQF6 706-1050 limits assumed): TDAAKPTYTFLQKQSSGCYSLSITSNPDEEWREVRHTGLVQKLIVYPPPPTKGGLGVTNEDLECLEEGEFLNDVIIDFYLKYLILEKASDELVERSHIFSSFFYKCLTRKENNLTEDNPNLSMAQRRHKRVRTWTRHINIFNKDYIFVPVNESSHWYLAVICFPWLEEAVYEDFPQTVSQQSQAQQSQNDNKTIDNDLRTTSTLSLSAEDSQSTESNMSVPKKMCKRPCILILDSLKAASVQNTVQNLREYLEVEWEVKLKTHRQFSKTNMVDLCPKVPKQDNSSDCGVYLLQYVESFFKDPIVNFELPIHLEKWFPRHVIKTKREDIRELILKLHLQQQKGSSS
SENP1 FRET inh – SENP1 (human) catalytic domain inhibition | Q9P0U3 | recombinant SENP1 catalytic domain, CyPet-SUMO1-YPet FRET cleavage | inhibition, % at 10 µM | 0.21% of 360,000 active;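 active = inhibition at least 30% at 10 µM, raw YFP signal under a set limit, fluorescence ratio 0.5 to 1.5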;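 also: 0% = enzyme with DMSO and 100% = no enzyme wells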
Target sequence (Q9P0U3 419-644 limits assumed): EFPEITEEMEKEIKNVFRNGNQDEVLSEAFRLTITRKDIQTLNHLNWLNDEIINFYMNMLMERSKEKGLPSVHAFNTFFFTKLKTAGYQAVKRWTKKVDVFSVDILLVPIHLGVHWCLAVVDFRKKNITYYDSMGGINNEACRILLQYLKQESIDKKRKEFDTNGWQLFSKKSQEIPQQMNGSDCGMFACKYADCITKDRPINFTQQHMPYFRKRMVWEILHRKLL
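Assay system: hSENP1 catalytic domain, recombinant. Amount: SENP1 enzyme, 20 pM final. Schedule: 50 min reaction, RT, dark. Technique: FRET, CFP and YFP emission. Control set: no-enzyme wells low, DMSO-plus-enzyme wells high control.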
SENP8 conf – confirmation of human SENP8 protease inhibitors; shares compounds with SENP8 block-1; purified SENP8, Nedd8-AMC/pro-Nedd8 cleavage fluorescence, 30 min; inhibition, % at 25 µM; 15% of 1,400 active; in the data active = inhibition mostly above about 39%, no sharp cut-off; inactive = mostly below about 34%
An asterisk follows results filed as active; nt = no result given. Most compounds without a hit are left out; they make up all but 2.5% or so of the library.

SMILES	SENP8 block-1	SENP6 block	SENP8 block-2	SENP7 inh	SENP1 FRET inh	SENP8 conf
O=c1cc2c(c(-c3ccccc3)n1Cc1ccccc1)[C@@H](CCO)NC2	-160	nt	nt	nt	-9	nt
O=[N+]([O-])c1ccc(-[n+]2nc(-c3ccccc3)nn2-c2ccccc2)cc1	50*	-1	13	10	2	45*
Cc1cc(NC(=O)COC(=O)c2ccco2)no1	19	-1	-10	-11	1	nt
N#CC1(NC(=O)COC(=O)C23CC4CC(CC(O)(C4)C2)C3)CCCCC1	12	-10	-1	-3	1	nt
COC(=O)c1cccc(NC(=O)CCN2C(=O)C3CC=CCC3C2=O)c1 (stereo not given)	6	-12	-10	-10	3	nt
CC1CC(C)(C)CC2(C1)NC(=O)N(CC(=O)Nc1ccc3c(c1)OCO3)C2=O (stereo not given)	1	nt	nt	nt	0	nt
CCCCc1nnc(NC(=O)CC(=O)Nc2ccccc2C(=O)O)s1	-16	50	22	13	0	nt
CSCC[C@H](NC(=O)N1CCn2c1nc1ccccc12)C(=O)N[C@H](Cc1ccccc1)C(=O)O	49*	-1	1	12	-1	9
Cc1ccc(NC(=S)N/N=C/c2ccc(OCCC(C)C)cc2)c(C)c1	41*	-13	-10	-8	-1	18
CCCCC(=O)Oc1c(S(=O)(=O)c2ccccc2)c(C)nn1C(C)(C)C	11	3	10	-4	0	nt
Cc1ccc(NC(=O)c2ccc(CN3CCc4ccccc4C3)cc2)cc1	71*	21	6	12	-1	29
Nc1c(C(=O)c2ccccc2)sc2nsc(SCCN3CCCC3)c12	44*	-12	-8	-3	-39	13
O=C(Cc1cc(=O)[nH][nH]1)N/N=C/C=C/c1ccccc1	44*	4	1	4	0	34
CCc1ccc2c(c1)c1nnc(NN)nc1n2CC	72*	7	6	0	4	11
N=C1S/C(=C\c2ccco2)C(=O)N1c1ccc2c(c1)OCO2	19	-29	-8	3	4	nt
CN1CCN(c2cc(-c3cc(O)c4ncccc4c3)ccn2)CC1	52*	-6	-2	4	-1	48*
O=C1C(Cl)=C(N2CCN(Cc3ccccc3)CC2)C(=O)N1c1ccccc1	48*	-12	-4	-4	8	11
CC(=O)Oc1ccc2occ(-c3ccccc3)c2c1	10	-6	1	-4	-1	nt
COc1cccc(N/C=C/C(=O)c2ccc(Cl)cc2)c1	-96	nt	nt	nt	-74	nt
CCC(C)N(C)C1CCN(C(=S)Nc2cccc(SC)c2)CC1 (stereo not given)	43*	-29	5	8	3	29
S=C1SC2(CCCCCC2)NC2=C1CCCCC2	17	nt	nt	nt	1	nt
CC(C)C[C@H](N)C(=O)N1CCC(C(=O)N[C@H](C(=O)NCc2ccc(F)cc2)C(C)C)CC1	8	-17	-5	-8	1	nt
COc1ccccc1N1C(=O)C2C(c3ccc(F)cc3)NN(C(=O)c3ccc(C)cc3)C2C1=O (stereo not given)	44*	-13	-1	6	3	21
O=C(NCCc1cccc(Cl)c1)c1cccc([N+](=O)[O-])c1	12	-2	-2	7	0	nt
COC/C=C/C1=CC2=CC(=O)C(C)(OC(=O)c3cnc4ccccc4n3)C(=O)C2=CN1CCCCO (stereo not given)	56*	31	9	15	-17	46*
SMILES	SENP8 block-1	SENP6 block	SENP8 block-2	SENP7 inh	SENP1 FRET inh	SENP8 conf
COC(=O)C1=C(C(=O)OC)[C@@H]2N(Cc3ccccc3)c3ccccc3[C@@]23C[C@@H](C(=O)OC)N=C3N1	20	1	0	-5	6	nt
Cc1cc(=O)[nH]c(N/N=C/C(C)c2ccccc2)n1 (stereo not given)	47*	-16	0	4	1	0
O=C1C(=C(I)I)c2ccccc2-c2ccccc21	40*	nt	nt	nt	-3	-1
O=[N+]([O-])c1ccc(O)c(/C=N/Nc2ccccn2)c1	31	nt	nt	nt	14	nt
CCC(C)C1Nc2ccc(C(=O)NCCc3ccc(OC)c(OC)c3)cc2NC1=O (stereo not given)	5	-6	1	-1	0	nt
CCn1c(CNC(=O)c2cccs2)n[nH]c1=S	10	-9	-3	4	1	nt
Nc1cccc2nsnc12	48*	40	11	24	11	13
CCOC(=O)C1(CC2CCCCO2)CCN(Cc2cn[nH]c2-c2cccc(F)c2)CC1 (stereo not given)	45*	-9	-8	-3	2	15
COc1ccc(OC)c(S(=O)(=O)N2CCC(C(=O)N3CCc4ccccc4C3)CC2)c1	44*	-20	-8	-12	4	38
COc1ccc(C(=O)Nc2cnccn2)cc1[N+](=O)[O-]	13	-18	1	5	1	nt
COc1ccccc1N1CCN(C(=O)CN2C(=O)c3cccc4cccc(c34)C2=O)CC1	-17	-10	6	3	0	nt
COc1ccc(/C=C(\NC(=O)c2ccc(C)cc2)C(=O)NCCCN2CCOCC2)cc1OC	0	-24	-2	4	-5	nt
CCSc1nc(O)cc(=O)[nH]1	13	-11	-11	-2	3	nt
Cc1cc(C)c(C)c(S(=O)(=O)NCc2ccc(C(=O)N3CCCCC3)cc2)c1C	42*	-6	1	-5	1	8
O=C(/C=C/c1ccco1)Nc1ccc(C(=O)N2CCOCC2)cc1	7	14	-5	1	0	nt
Cn1c(Cc2ccccc2)nnc1SCC(=O)c1cccs1	40*	19	3	2	1	13
CCOc1ccc(C(c2c(C)[nH][nH]c2=O)c2c(C)[nH][nH]c2=O)cc1OC	54*	-3	-2	10	1	35
Cc1ccc(NNC(N)=S)cc1Cl	60*	-2	-7	-5	2	17
COc1ccc(Cc2nnc(SCC(=O)Nc3ccccc3C)n(N)c2=O)cc1	6	-6	-3	-17	3	nt
COc1cc(=O)n(C)c2c(O)cccc12	56*	-15	-5	-1	3	0
Cc1ccc(C)c(Nc2c([N+](=O)[O-])cc(C(=O)N3CC(=O)Nc4ccccc43)cc2[N+](=O)[O-])c1	60*	-6	-7	0	2	20
Clc1ccccc1-c1nnc(-c2cccnc2)o1	6	19	-4	1	2	nt
